Reference: ChEMBL document CHEMBL4706489, “Hydrogen sulfide releasing oridonin derivatives induce apoptosis through extrinsic and intrinsic pathways” (Eur J Med Chem, 2020)
Activity calls are given as the source filed them. No cut-off for these calls is given here.

Columns and labels:
HepG2 [1] = experiment: Induction of apoptosis in human HepG2 cells assessed as early apoptotic cells at 0.5 uM after 48 hrs by annexin V FITC and propidium iodide staining based flow cytometric analysis (reference value: 2.89%); assay type: functional
HepG2 [2] = experiment: Induction of cell cycle arrest in human HepG2 cells assessed as accumulation at G2 phase at 2 uM after 48 hrs by propidium iodide staining based flow cytometric analysis (reference value: 16.48 to 16.97%); assay type: functional
HepG2 [3] = experiment: Induction of apoptosis in human HepG2 cells assessed as viable cells at 2 uM after 48 hrs by annexin V FITC and propidium iodide staining based flow cytometric analysis (reference value: 93.5%); assay type: functional; conditions: read-out: Activity
K562 [4] = experiment: Induction of apoptosis in human K562 cells assessed as decrease in C-IAP2 protein expression at 1 uM after 24 hrs by chemiluminescence based apoptosis array method; assay type: functional, cell-based
Summary of the method: (§1)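 K562 cells were treated with 1 test agent for 24 h. Diluted total-cell lysates were applied to a human apoptosis antibody array covering 35 apoptosis-related proteins for 24 h. Unbound protein was washed off, and arrays were probed with a biotinylated detection antibody for 1 h. Relative expression was read from chemiluminescent signal by digital imaging.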

HepG2 [5] = experiment: Induction of cell cycle arrest in human HepG2 cells assessed as accumulation at G2 phase at 0.5 uM after 48 hrs by propidium iodide staining based flow cytometric analysis (reference value: 16.48 to 16.97%); assay type: functional
Summary of the method: (§2)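 HepG2 cells were treated with 0, 0.50, 1.0 or 2.0 test agent for 48 h. Cells were washed in cold PBS and fixed in 70% ethanol at −20 °C overnight. DNA-content distribution was measured by flow cytometry. Mean ± SD, three independent experiments.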

K562 [6] = experiment: Induction of apoptosis in human K562 cells assessed as late apoptotic cells at 2 uM after 48 hrs by annexin V FITC and propidium iodide staining based flow cytometric analysis (reference value: 0.42%); assay type: functional
K562 [7] = experiment: Induction of apoptosis in human K562 cells assessed as increase in DR5 protein expression at 1 uM after 24 hrs by chemiluminescence based apoptosis array method; assay type: functional, cell-based; summary of the method: as §1
HepG2 [8] = experiment: Induction of apoptosis in human HepG2 cells assessed as late apoptotic cells at 2 uM after 48 hrs by annexin V FITC and propidium iodide staining based flow cytometric analysis (reference value: 3.17%); assay type: functional
HepG2 [9] = experiment: Induction of cell cycle arrest in human HepG2 cells assessed as accumulation at S phase at 0.5 uM after 48 hrs by propidium iodide staining based flow cytometric analysis (reference value: 33.22 to 33.58%); assay type: functional
K562 [10] = experiment: Induction of apoptosis in human K562 cells assessed as increase in Bax protein expression at 1 uM after 24 hrs by chemiluminescence based apoptosis array method; assay type: functional, cell-based; summary of the method: as §1
HepG2 [11] = experiment: Induction of apoptosis in human HepG2 cells assessed as late apoptotic cells at 1 uM after 48 hrs by annexin V FITC and propidium iodide staining based flow cytometric analysis (reference value: 3.17%); assay type: functional
K562 [12] = experiment: Induction of apoptosis in human K562 cells assessed as chromatin shrinking after 24 to 48 hrs by Hoechst 33258 staining based fluorescence microscopic method; assay type: functional, cell-based; conditions: dose 1-4 µM, time 24-48 hrs
Summary of the method: (§3)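 K562 cells were exposed to 1.0, 2.0 or 4.0 test agent, with DMSO as vehicle control, for 24 h and 48 h. They were harvested, washed twice in PBS and stained with Hoechst 33258 (0.5 mg/mL in PBS) for 30 min in darkness. Slides were viewed by fluorescence microscopy with a DAPI filter. Three random fields of about 200 nuclei per sample were scored as % apoptotic nuclei. Three independent experiments.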

K562 [13] = experiment: Induction of apoptosis in human K562 cells assessed as nuclear fragmentation after 24 to 48 hrs by Hoechst 33258 staining based fluorescence microscopic method; assay type: functional, cell-based; conditions: dose 1-4 µM, time 24-48 hrs; summary of the method: as §3
HepG2 [14] = experiment: Induction of apoptosis in human HepG2 cells assessed as late apoptotic cells at 0.5 uM after 48 hrs by annexin V FITC and propidium iodide staining based flow cytometric analysis (reference value: 3.17%); assay type: functional
K562 [15] = experiment: Induction of apoptosis in human K562 cells assessed as viable cells at 2 uM after 48 hrs by annexin V FITC and propidium iodide staining based flow cytometric analysis (reference value: 96.76%); assay type: functional; conditions: read-out: Activity
[16] = Cytotoxicity against human PBMC cells assessed as cell viability after 72 hrs by MTT assay
K562 [17] = experiment: Antiproliferative activity against human K562 cells assessed as reduction in cell viability after 72 hrs by MTT assay; conditions: K562, 72 h
HepG2 [18] = experiment: Induction of apoptosis in human HepG2 cells assessed as early apoptotic cells at 1 uM after 48 hrs by annexin V FITC and propidium iodide staining based flow cytometric analysis (reference value: 2.89%); assay type: functional
HCT-116 = experiment: Antiproliferative activity against human HCT-116 cells assessed as reduction in cell viability after 72 hrs by MTT assay; conditions: HCT-116, 72 h
HepG2 [19] = experiment: Induction of cell cycle arrest in human HepG2 cells assessed as accumulation at G1 phase at 1 uM after 48 hrs by propidium iodide staining based flow cytometric analysis (reference value: 49.46 to 50.3%); assay type: functional; summary of the method: as §2
K562 [20] = experiment: Induction of cell cycle arrest in human K562 cells assessed as accumulation at G1 phase at 0.5 uM after 48 hrs by propidium iodide staining based flow cytometric analysis (reference value: 43.24 to 43.37%); assay type: functional
K562 [21] = experiment: Induction of apoptosis in human K562 cells assessed as down regulation of procaspase-3 at 1 uM after 24 hrs by chemiluminescence based apoptosis array method; assay type: functional, cell-based; summary of the method: as §1
[22] = Selectivity ratio of IC50 for cytotoxicity against human L02 cells to IC50 for antiproliferative activity against human K562 cells; assay type: toxicity, cell-based; conditions: read-out: Ratio IC50
K562 [23] = experiment: Induction of apoptosis in human K562 cells assessed as late apoptotic cells at 1 uM after 48 hrs by annexin V FITC and propidium iodide staining based flow cytometric analysis (reference value: 0.42%); assay type: functional
HepG2 [24] = experiment: Induction of apoptosis in human HepG2 cells assessed as necrotic cells at 1 uM after 48 hrs by annexin V FITC and propidium iodide staining based flow cytometric analysis (reference value: 0.89%); assay type: functional
K562 [25] = experiment: Induction of cell cycle arrest in human K562 cells assessed as accumulation at S phase at 1 uM after 48 hrs by propidium iodide staining based flow cytometric analysis (reference value: 44.73 to 45.96%); assay type: functional
K562 [26] = experiment: Induction of cell cycle arrest in human K562 cells assessed as accumulation at S phase at 2 uM after 48 hrs by propidium iodide staining based flow cytometric analysis (reference value: 44.73 to 45.96%); assay type: functional
K562 [27] = experiment: Induction of apoptosis in human K562 cells assessed as necrotic cells at 0.5 uM after 48 hrs by annexin V FITC and propidium iodide staining based flow cytometric analysis (reference value: 0.69%); assay type: functional
HepG2 [28] = experiment: Induction of apoptosis in human HepG2 cells assessed as viable cells at 1 uM after 48 hrs by annexin V FITC and propidium iodide staining based flow cytometric analysis (reference value: 93.5%); assay type: functional; conditions: read-out: Activity
K562 [29] = experiment: Induction of apoptosis in human K562 cells assessed as early apoptotic cells at 0.5 uM after 48 hrs by annexin V FITC and propidium iodide staining based flow cytometric analysis (reference value: 2.13%); assay type: functional

C=C1C(=O)[C@]23[C@H](OC(=O)CCC(=O)OCCCCCCOc4ccc(-c5cc(=S)ss5)cc4)[C@H]1CC[C@H]2[C@@]12CO[C@@]3(O)[C@@H](O)[C@@H]1C(C)(C)CC[C@@H]2OC(C)=O
Activity (HepG2 [1]): 10.52%
Activity (HepG2 [2]): 6.6%
viability at 2 µM (HepG2 [3]): 31.5%
Activity (K562 [4]): Active
Activity (HepG2 [5]): 13.24%
Activity (K562 [6]): 27.29%
Activity (K562 [7]): Active
Activity (HepG2 [8]): 37.6%
Activity (HepG2 [9]): 31.41%
Activity (K562 [10]): Active
Activity (HepG2 [11]): 12.72%
Activity (K562 [12]): Dose-dependent effect
Activity (K562 [13]): Dose-dependent effect
Activity (HepG2 [14]): 10.09%
viability at 2 µM (K562 [15]): 47.4%
IC50 [16]: > 50 µM
IC50 (K562 [17]): 0.95 µM
Activity (HepG2 [18]): 25.53%
IC50 (HCT-116): 5.81 µM
Activity (HepG2 [19]): 61.39%
Activity (K562 [20]): 38.61%
Activity (K562 [21]): Active
selectivity ratio [22]: 20
Activity (K562 [23]): 8.38%
Activity (HepG2 [24]): 1.26%
Activity (K562 [25]): 55.54%
Activity (K562 [26]): 62.64%
Activity (K562 [27]): 1.1%
viability at 1 µM (HepG2 [28]): 60.5%
Activity (K562 [29]): 7.1%
